Source: ChEMBL document CHEMBL1157665, “Novel 4-thiazolidinone derivatives as potential antifungal and antibacterial drugs” (2010)
≈ marks a conversion by molar mass, not a printed value.

Columns and labels:
Aspergillus niger [1] = experiment: Antifungal activity against Aspergillus niger ATCC 6275 after 72 hrs by serial sub-cultivation method; assay type: functional; conditions: ATCC 6275, 72 h
In short: (§1)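 MFC was found by serial sub-cultivation of 2 µl into plates holding 100 µl broth per well, then incubation 72 h at 28 °C. MFC is the lowest concentration with no visible growth, taken as 99.5% killing of the original inoculum. Spore inocula came from malt agar cultures washed with 0.85% saline and 0.1% Tween 80.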

Aspergillus versicolor [2] = experiment: Antifungal activity against Aspergillus versicolor ATCC 11730 after 72 hrs by serial dilution method; assay type: functional; conditions: ATCC 11730, 72 h
In short: (§2)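 Fungi were kept on malt agar at 4 °C and sub-cultured monthly. Spores were washed off the agar with sterile 0.85% saline containing 0.1% Tween 80 (v/v). Modified microdilution in 96-well plates. MIC is the lowest concentration with no visible growth under the binocular microscope. Inoculum checked on malt agar for contamination and validity.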

Aspergillus versicolor [3] = experiment: Antifungal activity against Aspergillus versicolor ATCC 11730 after 72 hrs by serial sub-cultivation method; assay type: functional; conditions: ATCC 11730, 72 h; in short: as §1
Aspergillus flavus [4] = experiment: Antifungal activity against Aspergillus flavus ATCC 9643 after 72 hrs by serial dilution method; assay type: functional; conditions: ATCC 9643, 72 h; in short: as §2
Aspergillus flavus [5] = experiment: Antifungal activity against Aspergillus flavus ATCC 9643 after 72 hrs by serial sub-cultivation method; assay type: functional; conditions: ATCC 9643, 72 h; in short: as §1
Fulvia fulva [6] = experiment: Antifungal activity against Fulvia fulva TK 5318 after 72 hrs by serial dilution method; assay type: functional; conditions: TK 5318, 72 h; in short: as §2
Fulvia fulva [7] = experiment: Antifungal activity against Fulvia fulva TK 5318 after 72 hrs by serial sub-cultivation method; assay type: functional; conditions: TK 5318, 72 h; in short: as §1
Talaromyces funiculosus [8] = experiment: Antifungal activity against Penicillium funiculosum ATCC 36839 after 72 hrs by serial dilution method; assay type: functional; conditions: ATCC 36839, 72 h; in short: as §2
Talaromyces funiculosus [9] = experiment: Antifungal activity against Penicillium funiculosum ATCC 36839 after 72 hrs by serial sub-cultivation method; assay type: functional; conditions: ATCC 36839, 72 h; in short: as §1
Penicillium ochrochloron [10] = experiment: Antifungal activity against Penicillium ochrochloron ATCC 9112 after 72 hrs by serial dilution method; assay type: functional; conditions: ATCC 9112, 72 h; in short: as §2
Penicillium ochrochloron [11] = experiment: Antifungal activity against Penicillium ochrochloron ATCC 9112 after 72 hrs by serial sub-cultivation method; assay type: functional; conditions: ATCC 9112, 72 h; in short: as §1
Trichoderma viride [12] = experiment: Antifungal activity against Trichoderma viride IAM 5061 after 72 hrs by serial dilution method; assay type: functional; conditions: IAM 5061, 72 h; in short: as §2
Trichoderma viride [13] = experiment: Antifungal activity against Trichoderma viride IAM 5061 after 72 hrs by serial sub-cultivation method; assay type: functional; conditions: IAM 5061, 72 h; in short: as §1
Aspergillus niger [14] = experiment: Antifungal activity against Aspergillus niger ATCC 6275 after 72 hrs by serial dilution method; assay type: functional; conditions: ATCC 6275, 72 h; in short: as §2
Aspergillus fumigatus [15] = experiment: Antifungal activity against Aspergillus fumigatus plant isolate after 72 hrs by serial dilution method
Aspergillus fumigatus [16] = experiment: Antifungal activity against Aspergillus fumigatus plant isolate after 72 hrs by serial sub-cultivation method
Bacillus cereus [17] = experiment: Antibacterial activity against Bacillus cereus clinical isolate after 24 hrs; assay type: functional
In short: (§3)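 Broth microdilution MIC in 96-well plates. Compounds in LB broth with bacterial inoculum of 1.0 × 10^4 cfu per well, from suspensions adjusted with sterile saline to 1.0 × 10⁵ CFU/ml. Incubated 24 h at […] as printed. MIC taken as the lowest concentration with no visible growth under the binocular microscope. OD at 655 nm also read against blank. Streptomycin and ampicillin as positive controls. Duplicate, repeated three times.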

Bacillus cereus [18] = experiment: Antibacterial activity against Bacillus cereus clinical isolate after 72 hrs by serial sub-cultivation method; assay type: functional
In short: (§4)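 MBC was found by serial sub-cultivation of 2 µl from the MIC wells into plates holding 100 µl broth per well, then incubation for 72 h. MBC is the lowest concentration with no visible growth, i.e. 99.5% killing of the original inoculum. Bacterial inoculum was 1.0 × 10^4 cfu per well in LB broth. Duplicate, repeated three times.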

Micrococcus flavus [19] = experiment: Antibacterial activity against Micrococcus flavus ATCC 10240 after 24 hrs; assay type: functional; conditions: ATCC 10240, 24 h; in short: as §3
Micrococcus flavus [20] = experiment: Antibacterial activity against Micrococcus flavus ATCC 10240 after 72 hrs by serial sub-cultivation method; assay type: functional; conditions: ATCC 10240, 72 h; in short: as §4
Staphylococcus aureus [21] = experiment: Antibacterial activity against Staphylococcus aureus ATCC 6538 after 24 hrs; assay type: functional; conditions: ATCC 6538, 24 h; in short: as §3
Staphylococcus aureus [22] = experiment: Antibacterial activity against Staphylococcus aureus ATCC 6538 after 72 hrs by serial sub-cultivation method; assay type: functional; conditions: ATCC 6538, 72 h; in short: as §4
Escherichia coli [23] = experiment: Antibacterial activity against Escherichia coli ATCC 35210 after 24 hrs; assay type: functional; conditions: ATCC 35210, 24 h; in short: as §3
Escherichia coli [24] = experiment: Antibacterial activity against Escherichia coli ATCC 35210 after 72 hrs by serial sub-cultivation method; assay type: functional; conditions: ATCC 35210, 72 h; in short: as §4
Pseudomonas aeruginosa [25] = experiment: Antibacterial activity against Pseudomonas aeruginosa ATCC 27853 after 24 hrs; assay type: functional; conditions: ATCC 27853, 24 h; in short: as §3
Pseudomonas aeruginosa [26] = experiment: Antibacterial activity against Pseudomonas aeruginosa ATCC 27853 after 72 hrs by serial sub-cultivation method; assay type: functional; conditions: ATCC 27853, 72 h; in short: as §4
Proteus mirabilis [27] = experiment: Antibacterial activity against Proteus mirabilis after 24 hrs; assay type: functional; in short: as §3
Proteus mirabilis [28] = experiment: Antibacterial activity against Proteus mirabilis after 72 hrs by serial sub-cultivation method; assay type: functional; in short: as §4
Salmonella typhimurium [29] = experiment: Antibacterial activity against Salmonella Typhimurium ATCC 13311 after 24 hrs; assay type: functional, Salmonella enterica subsp. enterica serovar Typhimurium; conditions: Salmonella enterica, ATCC 13311, 24 h; in short: as §3
Salmonella typhimurium [30] = experiment: Antibacterial activity against Salmonella Typhimurium ATCC 13311 after 72 hrs by serial sub-cultivation method; assay type: functional, Salmonella enterica subsp. enterica serovar Typhimurium; conditions: Salmonella enterica, ATCC 13311, 72 h; in short: as §4
Listeria monocytogenes [31] = experiment: Antibacterial activity against Listeria monocytogenes NCTC 7973 after 24 hrs; assay type: functional; conditions: NCTC 7973, 24 h; in short: as §3
Listeria monocytogenes [32] = experiment: Antibacterial activity against Listeria monocytogenes NCTC 7973 after 72 hrs by serial sub-cultivation method; assay type: functional; conditions: NCTC 7973, 72 h; in short: as §4

Row | SMILES | MFC (Aspergillus niger [1]) | MIC (Aspergillus versicolor [2]) | MFC (Aspergillus versicolor [3]) | MIC (Aspergillus flavus [4]) | MFC (Aspergillus flavus [5]) | MIC (Fulvia fulva [6]) | MFC (Fulvia fulva [7]) | MIC (Talaromyces funiculosus [8]) | MFC (Talaromyces funiculosus [9]) | MIC (Penicillium ochrochloron [10]) | MFC (Penicillium ochrochloron [11]) | MIC (Trichoderma viride [12]) | MFC (Trichoderma viride [13]) | MIC (Aspergillus niger [14]) | MIC (Aspergillus fumigatus [15]) | MFC (Aspergillus fumigatus [16]) | MIC (Bacillus cereus [17]) | MBC (Bacillus cereus [18]) | MIC (Micrococcus flavus [19]) | MBC (Micrococcus flavus [20]) | further results
1 | CC(=O)N1CCN(c2ccc(OCC3COC(Cn4ccnc4)(c4ccc(Cl)cc4Cl)O3)cc2)CC1 (stereo not given) [KETOCONAZOLE] | 950 µM (≈ 505 µg/mL) | 380 µM (≈ 202 µg/mL) | 950 µM (≈ 505 µg/mL) | 2850 µM (≈ 1510 µg/mL) | 3800 µM (≈ 2020 µg/mL) | 380 µM (≈ 202 µg/mL) | 950 µM (≈ 505 µg/mL) | 380 µM (≈ 202 µg/mL) | 950 µM (≈ 505 µg/mL) | 3800 µM (≈ 2020 µg/mL) | 3800 µM (≈ 2020 µg/mL) | 4750 µM (≈ 2520 µg/mL) | 5700 µM (≈ 3030 µg/mL) | 380 µM (≈ 202 µg/mL) | 380 µM (≈ 202 µg/mL) | 950 µM (≈ 505 µg/mL) |  |  |  |  | 
2 | CC1(C)S[C@@H]2[C@H](NC(=O)[C@H](N)c3ccccc3)C(=O)N2[C@H]1C(=O)O [AMPICILLIN] |  |  |  |  |  |  |  |  |  |  |  |  |  |  |  |  | 248 µM (≈ 86.7 µg/mL) | 372 µM (≈ 130 µg/mL) | 248 µM (≈ 86.7 µg/mL) | 372 µM (≈ 130 µg/mL) | MIC (Staphylococcus aureus [21]): 248 µM (≈ 86.7 µg/mL); MBC (Staphylococcus aureus [22]): 372 µM (≈ 130 µg/mL); MIC (Escherichia coli [23]): 372 µM (≈ 130 µg/mL); MBC (Escherichia coli [24]): 492 µM (≈ 172 µg/mL); MIC (Pseudomonas aeruginosa [25]): 744 µM (≈ 260 µg/mL); MBC (Pseudomonas aeruginosa [26]): 1240 µM (≈ 433 µg/mL); MIC (Proteus mirabilis [27]): 372 µM (≈ 130 µg/mL); MBC (Proteus mirabilis [28]): 492 µM (≈ 172 µg/mL); MIC (Salmonella typhimurium [29]): 248 µM (≈ 86.7 µg/mL); MBC (Salmonella typhimurium [30]): 492 µM (≈ 172 µg/mL); MIC (Listeria monocytogenes [31]): 372 µM (≈ 130 µg/mL); MBC (Listeria monocytogenes [32]): 744 µM (≈ 260 µg/mL)
3 | O=C1N/C(=N/c2nc(C34CC5CC(CC(C5)C3)C4)cs2)S/C1=C\c1ccccc1Cl | 21.9 µM (≈ 9.99 µg/mL) | 16.4 µM (≈ 7.48 µg/mL) | 21.9 µM (≈ 9.99 µg/mL) | 11 µM (≈ 5.02 µg/mL) | 21.9 µM (≈ 9.99 µg/mL) | 11 µM (≈ 5.02 µg/mL) | 16.4 µM (≈ 7.48 µg/mL) | 21.9 µM (≈ 9.99 µg/mL) | 32.3 µM (≈ 14.7 µg/mL) | 11 µM (≈ 5.02 µg/mL) | 21.9 µM (≈ 9.99 µg/mL) | 11 µM (≈ 5.02 µg/mL) | 21.9 µM (≈ 9.99 µg/mL) | 11 µM (≈ 5.02 µg/mL) | 16.4 µM (≈ 7.48 µg/mL) | 21.9 µM (≈ 9.99 µg/mL) | 21.9 µM (≈ 9.99 µg/mL) | 43.8 µM (≈ 20 µg/mL) | 16.4 µM (≈ 7.48 µg/mL) | 23.8 µM (≈ 10.9 µg/mL) | MIC (Staphylococcus aureus [21]): 21.9 µM (≈ 9.99 µg/mL); MBC (Staphylococcus aureus [22]): 43.8 µM (≈ 20 µg/mL); MIC (Escherichia coli [23]): 21.9 µM (≈ 9.99 µg/mL); MBC (Escherichia coli [24]): 43.8 µM (≈ 20 µg/mL); MIC (Pseudomonas aeruginosa [25]): 21.9 µM (≈ 9.99 µg/mL); MBC (Pseudomonas aeruginosa [26]): 43.8 µM (≈ 20 µg/mL); MIC (Proteus mirabilis [27]): 43.8 µM (≈ 20 µg/mL); MBC (Proteus mirabilis [28]): 63.7 µM (≈ 29 µg/mL); MIC (Salmonella typhimurium [29]): 21.9 µM (≈ 9.99 µg/mL); MBC (Salmonella typhimurium [30]): 43.8 µM (≈ 20 µg/mL); MIC (Listeria monocytogenes [31]): 21.9 µM (≈ 9.99 µg/mL); MBC (Listeria monocytogenes [32]): 43.8 µM (≈ 20 µg/mL)
4 | c1ccc(-c2ccc(C(c3ccccc3)n3ccnc3)cc2)cc1 (stereo not given) [BIFONAZOLE] | 640 µM (≈ 199 µg/mL) | 320 µM (≈ 99.3 µg/mL) | 640 µM (≈ 199 µg/mL) | 480 µM (≈ 149 µg/mL) | 640 µM (≈ 199 µg/mL) | 320 µM (≈ 99.3 µg/mL) | 640 µM (≈ 199 µg/mL) | 640 µM (≈ 199 µg/mL) | 800 µM (≈ 248 µg/mL) | 480 µM (≈ 149 µg/mL) | 640 µM (≈ 199 µg/mL) | 640 µM (≈ 199 µg/mL) | 800 µM (≈ 248 µg/mL) | 480 µM (≈ 149 µg/mL) | 480 µM (≈ 149 µg/mL) | 640 µM (≈ 199 µg/mL) |  |  |  |  | 
